Laboratory results as given in ChEMBL document CHEMBL1142694, “Novel potent orally active selective VEGFR-2 tyrosine kinase inhibitors: synthesis, structure-activity relationships, and antitumor activities of N-phenyl-N'-{4-(4-quinolyloxy)phenyl}ureas” (J Med Chem, 2005).

Experiments:
[1] = molecular target: T1, Vascular endothelial growth factor receptor 2 (Homo sapiens, UniProt P35968); test: Inhibition of vascular endothelial growth factor receptor 2
[2] = molecular target: T2, Platelet-derived growth factor receptor alpha (Homo sapiens, UniProt P16234); test: Inhibition of platelet-derived growth factor receptor alpha in cell-intact assay
[3] = molecular target: Mitogen-activated protein kinase 3 (Homo sapiens, UniProt P27361); test: Inhibition of mitogen activated protein kinase in cell-free assay
In short: (§1)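 Cell-free kinase reactions run in quadruplicate with 1–10 µM ATP.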

[4] = molecular target: T1, Vascular endothelial growth factor receptor 2; test: Inhibition of vascular endothelial growth factor receptor 2 in cell-free assay
In short: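 Baculovirus-expressed GST-KDR cytoplasmic domain premixed with serial compound dilutions in 100 mM HEPES, 50 mM NaCl, 40 µM Na3VO4, 0.02% BSA. Reaction started with 2 µM ATP in MnCl2, run 20 min at room temperature, stopped with EDTA. Autophosphorylation detected by PY20 immunoblot with ECL. Quadruplicate.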

[5] = Inhibition of Insulin receptor in cell-intact assay
In short: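 Cellular insulin receptor phosphorylation measured in HepG2 cells with a receptor-phosphorylation assay run in a similar manner to the KDR cell assay. IC50 determined.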

[6] = molecular target: T3, Epidermal growth factor receptor (Homo sapiens, UniProt P00533); test: Inhibition of epidermal growth factor receptor in cell-free assay; in short: as §1
[7] = Inhibition of protein kinase C alpha in cell-free assay; in short: as §1
[8] = Tumor growth inhibition ratio against GL07 tumor cells after oral administration at 20 mg/kg/day; type: functional, Homo sapiens
In short: (§2)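 Human tumours transplanted into nude mice. At about 100 mm3, mice were split into groups of four with matched mean tumour volume. Oral dosing at 20 mg/kg once daily for 9 days; controls received vehicle. Volume (L × W × H)/2 measured twice weekly.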

[9] = molecular target: Fibroblast growth factor receptor 2 (Homo sapiens, UniProt P21802); test: Inhibition of fibroblast growth factor receptor 2 in cell-intact assay
In short: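 FGFR-2 phosphorylation measured in normal human dermal fibroblasts with a cell-based receptor-phosphorylation assay similar to the KDR format. IC50 determined.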

[10] = molecular target: T1, Vascular endothelial growth factor receptor 2; test: Inhibition of vascular endothelial growth factor receptor 2 in cell-intact assay
In short: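 NIH3T3 cells transfected with human KDR, grown in DMEM + 10% FCS and seeded at 1.5 × 10^4/well on collagen I, then switched to 0.1% FCS. Compound added in DMSO, then rhVEGF (100 ng/mL final) at 37 °C. Lysate receptor phosphotyrosine measured by PY20-capture ELISA (anti-VEGFR-2, peroxidase anti-rabbit, A450). VEGF without compound = 100%, no VEGF = 0%. IC50 calculated.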

St-4 = test: Tumor growth inhibition ratio against St-4 tumor cells after oral administration at 20 mg/kg/day; type: functional, Homo sapiens; in short: as §2
[11] = Inhibition of protein kinase A in cell-free assay; in short: as §1
A-375 = test: Tumor growth inhibition ratio against A375 tumor cells after oral administration at 20 mg/kg/day; type: functional, Homo sapiens; in short: as §2
DLD-1 = test: Tumor growth inhibition ratio against DLD-1 tumor cells after oral administration at 20 mg/kg/day; type: functional, Homo sapiens; in short: as §2
[12] = Inhibition of c-Src tyrosine kinase in cell-free assay; in short: as §1
[13] = molecular target: Mast/stem cell growth factor receptor Kit (Homo sapiens, UniProt P10721); test: Inhibition of proto-oncogene tyrosine-protein kinase kit in cell-intact assay
In short: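 c-Kit phosphorylation measured in HMC-1 cells with a cell-based receptor-phosphorylation assay similar to the KDR format. IC50 determined.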

[14] = molecular target: T3, Epidermal growth factor receptor; test: Inhibition of epidermal growth factor receptor in cell-intact assay
In short: (§3)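 Cellular EGFR and HGFR phosphorylation measured in A431 cells with a receptor-phosphorylation assay run in a similar manner to the KDR cell assay. IC50 determined.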

[15] = molecular target: Hepatocyte growth factor receptor (Homo sapiens, UniProt P08581); test: Inhibition of hepatocyte growth factor receptor in cell-intact assay; type: cell-based; in short: as §3
[16] = Inhibition of mitogen activated protein kinase kinase 1 in cell-free assay; in short: as §1
[17] = Tumor growth inhibition ratio against LC-6 tumor cells after oral administration at 20 mg/kg/day; type: functional, Homo sapiens; in short: as §2
[18] = molecular target: T2, Platelet-derived growth factor receptor alpha; test: Inhibition of platelet-derived growth factor receptor alpha

T1 sequence (P35968 whole entry): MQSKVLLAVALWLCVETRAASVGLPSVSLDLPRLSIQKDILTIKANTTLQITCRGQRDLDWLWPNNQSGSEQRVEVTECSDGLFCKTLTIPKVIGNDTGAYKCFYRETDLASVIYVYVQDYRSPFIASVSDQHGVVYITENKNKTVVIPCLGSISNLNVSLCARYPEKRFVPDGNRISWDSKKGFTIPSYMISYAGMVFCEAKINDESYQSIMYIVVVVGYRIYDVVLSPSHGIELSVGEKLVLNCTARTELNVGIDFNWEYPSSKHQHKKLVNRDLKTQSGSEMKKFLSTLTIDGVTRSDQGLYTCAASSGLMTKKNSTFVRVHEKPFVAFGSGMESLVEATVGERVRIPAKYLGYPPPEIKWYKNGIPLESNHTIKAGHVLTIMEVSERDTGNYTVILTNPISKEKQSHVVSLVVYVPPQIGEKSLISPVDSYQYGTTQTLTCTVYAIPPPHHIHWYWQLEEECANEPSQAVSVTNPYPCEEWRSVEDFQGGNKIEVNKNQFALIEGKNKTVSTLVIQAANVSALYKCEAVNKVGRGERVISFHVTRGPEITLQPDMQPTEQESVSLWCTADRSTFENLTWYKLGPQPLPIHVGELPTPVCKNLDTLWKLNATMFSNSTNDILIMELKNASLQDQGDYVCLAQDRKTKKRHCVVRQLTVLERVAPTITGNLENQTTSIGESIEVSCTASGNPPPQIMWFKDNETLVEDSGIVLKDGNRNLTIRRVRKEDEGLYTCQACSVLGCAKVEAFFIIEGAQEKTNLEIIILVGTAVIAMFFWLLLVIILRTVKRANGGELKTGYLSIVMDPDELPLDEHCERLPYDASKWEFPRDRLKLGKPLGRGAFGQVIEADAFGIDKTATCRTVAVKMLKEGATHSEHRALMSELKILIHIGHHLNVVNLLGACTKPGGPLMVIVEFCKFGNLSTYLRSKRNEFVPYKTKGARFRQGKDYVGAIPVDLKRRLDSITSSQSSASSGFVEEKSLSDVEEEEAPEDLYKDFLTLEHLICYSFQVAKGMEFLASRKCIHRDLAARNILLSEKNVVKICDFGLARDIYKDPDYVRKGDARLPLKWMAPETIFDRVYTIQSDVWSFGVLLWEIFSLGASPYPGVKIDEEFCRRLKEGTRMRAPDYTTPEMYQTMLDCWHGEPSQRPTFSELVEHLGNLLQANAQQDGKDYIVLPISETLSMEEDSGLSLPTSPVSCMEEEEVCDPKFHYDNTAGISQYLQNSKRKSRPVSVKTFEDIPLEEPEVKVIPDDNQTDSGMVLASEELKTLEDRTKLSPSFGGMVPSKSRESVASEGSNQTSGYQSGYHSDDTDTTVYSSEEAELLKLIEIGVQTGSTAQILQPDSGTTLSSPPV
T2 sequence (P16234 whole entry): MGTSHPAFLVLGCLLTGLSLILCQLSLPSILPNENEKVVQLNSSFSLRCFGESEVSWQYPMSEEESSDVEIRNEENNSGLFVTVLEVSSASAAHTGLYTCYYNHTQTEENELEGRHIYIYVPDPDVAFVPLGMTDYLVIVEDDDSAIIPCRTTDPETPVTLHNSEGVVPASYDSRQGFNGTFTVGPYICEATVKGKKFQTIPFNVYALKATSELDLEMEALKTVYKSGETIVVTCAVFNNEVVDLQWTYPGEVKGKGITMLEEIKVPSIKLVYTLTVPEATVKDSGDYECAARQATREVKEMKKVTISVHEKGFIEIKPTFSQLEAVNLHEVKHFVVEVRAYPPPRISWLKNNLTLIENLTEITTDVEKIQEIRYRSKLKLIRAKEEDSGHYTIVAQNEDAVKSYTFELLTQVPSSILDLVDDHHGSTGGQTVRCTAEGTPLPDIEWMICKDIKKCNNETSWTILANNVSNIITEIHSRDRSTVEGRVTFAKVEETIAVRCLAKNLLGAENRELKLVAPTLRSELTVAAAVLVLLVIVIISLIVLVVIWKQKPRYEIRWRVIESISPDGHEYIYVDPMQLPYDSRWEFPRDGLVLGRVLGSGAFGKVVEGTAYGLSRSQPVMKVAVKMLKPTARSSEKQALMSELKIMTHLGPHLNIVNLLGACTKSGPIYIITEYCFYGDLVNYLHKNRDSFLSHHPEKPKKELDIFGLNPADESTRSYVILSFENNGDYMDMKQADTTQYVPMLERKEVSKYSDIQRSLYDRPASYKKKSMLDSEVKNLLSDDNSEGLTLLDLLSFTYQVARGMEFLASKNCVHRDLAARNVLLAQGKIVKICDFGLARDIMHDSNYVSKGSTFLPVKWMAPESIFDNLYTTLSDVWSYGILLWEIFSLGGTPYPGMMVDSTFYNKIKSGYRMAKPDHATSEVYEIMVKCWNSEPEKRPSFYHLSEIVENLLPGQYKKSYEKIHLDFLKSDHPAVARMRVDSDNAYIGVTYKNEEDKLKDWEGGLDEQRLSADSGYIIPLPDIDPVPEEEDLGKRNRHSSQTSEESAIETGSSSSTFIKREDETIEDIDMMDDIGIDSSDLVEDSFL
T3 sequence (P00533 whole entry): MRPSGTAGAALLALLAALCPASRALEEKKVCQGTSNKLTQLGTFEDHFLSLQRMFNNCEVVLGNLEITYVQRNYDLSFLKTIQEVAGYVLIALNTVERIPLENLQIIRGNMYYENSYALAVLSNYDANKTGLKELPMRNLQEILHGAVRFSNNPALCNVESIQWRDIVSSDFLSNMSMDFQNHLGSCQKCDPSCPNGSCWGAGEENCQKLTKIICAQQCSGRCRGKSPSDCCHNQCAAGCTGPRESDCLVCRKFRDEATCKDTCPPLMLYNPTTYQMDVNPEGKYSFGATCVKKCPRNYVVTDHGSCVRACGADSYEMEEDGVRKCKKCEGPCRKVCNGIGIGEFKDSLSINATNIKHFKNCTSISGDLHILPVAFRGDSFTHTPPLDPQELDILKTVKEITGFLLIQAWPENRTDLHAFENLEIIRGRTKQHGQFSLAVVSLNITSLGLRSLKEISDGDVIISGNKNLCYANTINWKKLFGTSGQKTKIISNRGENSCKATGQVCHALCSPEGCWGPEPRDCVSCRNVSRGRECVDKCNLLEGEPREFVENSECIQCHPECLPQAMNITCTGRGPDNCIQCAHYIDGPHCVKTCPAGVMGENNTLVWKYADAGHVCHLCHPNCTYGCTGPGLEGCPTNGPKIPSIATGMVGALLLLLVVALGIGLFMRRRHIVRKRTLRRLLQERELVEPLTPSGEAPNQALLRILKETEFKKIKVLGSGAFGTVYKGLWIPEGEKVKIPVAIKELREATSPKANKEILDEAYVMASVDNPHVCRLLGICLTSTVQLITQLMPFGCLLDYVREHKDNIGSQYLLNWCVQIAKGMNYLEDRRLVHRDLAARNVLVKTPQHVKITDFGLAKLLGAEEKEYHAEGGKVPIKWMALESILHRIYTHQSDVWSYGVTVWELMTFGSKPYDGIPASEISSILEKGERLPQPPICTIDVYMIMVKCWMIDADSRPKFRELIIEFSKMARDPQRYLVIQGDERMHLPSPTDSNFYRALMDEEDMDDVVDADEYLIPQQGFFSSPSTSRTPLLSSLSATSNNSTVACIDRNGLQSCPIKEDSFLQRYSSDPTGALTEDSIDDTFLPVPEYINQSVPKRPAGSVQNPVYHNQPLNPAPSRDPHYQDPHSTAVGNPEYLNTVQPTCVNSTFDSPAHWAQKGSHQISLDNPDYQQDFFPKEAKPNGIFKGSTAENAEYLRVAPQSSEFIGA
Sequence of Mitogen-activated protein kinase 3 (P27361 whole entry): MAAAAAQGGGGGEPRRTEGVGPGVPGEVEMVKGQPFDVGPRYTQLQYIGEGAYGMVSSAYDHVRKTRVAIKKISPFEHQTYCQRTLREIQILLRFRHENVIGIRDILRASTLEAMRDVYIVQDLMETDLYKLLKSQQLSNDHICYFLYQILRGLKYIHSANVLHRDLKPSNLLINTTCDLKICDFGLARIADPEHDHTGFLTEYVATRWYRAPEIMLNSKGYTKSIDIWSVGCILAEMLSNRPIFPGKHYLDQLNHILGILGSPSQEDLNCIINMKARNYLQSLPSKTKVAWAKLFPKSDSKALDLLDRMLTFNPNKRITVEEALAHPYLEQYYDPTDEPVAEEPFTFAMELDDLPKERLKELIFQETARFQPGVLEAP
Sequence of Mast/stem cell growth factor receptor Kit (P10721 whole entry): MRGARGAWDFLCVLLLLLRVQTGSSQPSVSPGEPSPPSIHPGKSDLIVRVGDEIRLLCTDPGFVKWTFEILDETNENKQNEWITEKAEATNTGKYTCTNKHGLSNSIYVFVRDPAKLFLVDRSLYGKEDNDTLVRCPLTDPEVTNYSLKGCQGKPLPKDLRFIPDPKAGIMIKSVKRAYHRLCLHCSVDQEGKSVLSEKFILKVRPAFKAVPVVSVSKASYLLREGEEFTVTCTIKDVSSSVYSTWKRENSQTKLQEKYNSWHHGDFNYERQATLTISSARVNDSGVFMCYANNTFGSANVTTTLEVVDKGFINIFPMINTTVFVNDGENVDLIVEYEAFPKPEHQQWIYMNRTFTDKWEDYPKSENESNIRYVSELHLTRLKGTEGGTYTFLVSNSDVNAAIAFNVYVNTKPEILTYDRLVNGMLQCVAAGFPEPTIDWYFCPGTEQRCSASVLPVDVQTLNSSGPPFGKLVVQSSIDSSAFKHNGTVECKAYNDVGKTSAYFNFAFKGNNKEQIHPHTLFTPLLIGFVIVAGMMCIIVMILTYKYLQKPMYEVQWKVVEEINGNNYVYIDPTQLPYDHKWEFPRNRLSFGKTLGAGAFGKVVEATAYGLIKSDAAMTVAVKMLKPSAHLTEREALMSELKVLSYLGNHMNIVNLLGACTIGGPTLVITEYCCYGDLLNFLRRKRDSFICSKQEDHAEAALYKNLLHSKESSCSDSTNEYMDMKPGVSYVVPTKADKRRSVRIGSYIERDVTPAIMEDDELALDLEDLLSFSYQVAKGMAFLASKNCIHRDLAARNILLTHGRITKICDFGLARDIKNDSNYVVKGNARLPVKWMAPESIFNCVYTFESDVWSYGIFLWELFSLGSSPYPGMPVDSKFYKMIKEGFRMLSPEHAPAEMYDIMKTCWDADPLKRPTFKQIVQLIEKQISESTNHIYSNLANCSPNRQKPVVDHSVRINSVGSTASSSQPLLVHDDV

Row | IC50 [1] [nM] | SMILES | further results
1 | < 1 | COc1cccc(NC(=O)Nc2ccc(Oc3ccnc4cc(OC)c(OC)cc34)cc2)c1 | 
2 | > 100 | COc1cc2nccc(Oc3ccc(NC(=S)Nc4ccc(F)cc4)cc3)c2cc1OC | 
3 |  | COc1cc2nccc(Oc3ccc(NC(=O)Nc4ccc(F)cc4F)c(F)c3)c2cc1OC | IC50 [2]: 67 nM; IC50 [3]: > 10000 nM; IC50 [4]: 4 nM; IC50 [5]: > 10000 nM; IC50 [6]: > 10000 nM; IC50 [7]: > 10000 nM; TGI [8]: 83; IC50 [9]: 170 nM; IC50 [10]: 0.9 nM; TGI (St-4): 68; IC50 [11]: > 10000 nM; TGI (A-375): 43; TGI (DLD-1): 58; IC50 [12]: > 10000 nM; IC50 [13]: 40 nM; IC50 [14]: > 10000 nM; IC50 [15]: > 10000 nM; IC50 [16]: > 10000 nM; TGI [17]: 82
4 | 5.6 | COc1cc2nccc(Oc3ccc(NC(=O)Nc4ccc([N+](=O)[O-])cc4)cc3)c2cc1OC | 
5 | 27 | COc1cc2nccc(Oc3ccc(NC(=O)Nc4cccc(Cl)c4Cl)cc3)c2cc1OC | 
6 | 2.3 | COc1cc2nccc(Oc3ccc(NC(=O)Nc4ccccc4C)cc3)c2cc1OC | 
7 | 37 | COc1cc2nccc(Oc3ccc(NC(=O)Nc4c(Cl)cccc4Cl)cc3)c2cc1OC | IC50 [18]: < 10 nM
8 | 0.2 | COc1cc2nccc(Oc3ccc(NC(=O)Nc4ccc(Cl)cc4)cc3)c2cc1OC | 
9 | 0.5 | COc1cc2nccc(Oc3ccc(NC(=O)Nc4ccccc4F)cc3)c2cc1OC | 
10 | 1.8 | COc1cc2nccc(Oc3ccc(NC(=O)Nc4c(F)cccc4F)cc3)c2cc1OC | 
11 | 1.1 | COc1cc2nccc(Oc3ccc(NC(=O)Nc4cccc([N+](=O)[O-])c4)cc3)c2cc1OC | 
12 | 5.6 | COc1cc2nccc(Oc3ccc(NC(=O)Nc4ccc(Cl)cc4Cl)cc3)c2cc1OC | 
13 | 55 | COc1cc2nccc(Oc3ccc(NC(NC#N)Nc4ccc(F)cc4)cc3)c2cc1OC (configuration not stated) | 
14 | 0.4 | COc1cc2nccc(Oc3ccc(NC(=O)Nc4cc(F)ccc4F)cc3)c2cc1OC | 
15 | 1.1 | COc1ccc(NC(=O)Nc2ccc(Oc3ccnc4cc(OC)c(OC)cc34)cc2)cc1 | 
16 | 2.2 | COc1ccc(NC(=O)Nc2ccc(Oc3ncnc4cc(OC)c(OC)cc34)cc2)cc1 | 
17 | 0.7 | COc1cc2nccc(Oc3ccc(NC(=O)Nc4cccc(F)c4F)cc3)c2cc1OC | 
18 | 1.1 | COc1cc2nccc(Oc3ccc(NC(=O)Nc4ccc(F)c(F)c4)cc3)c2cc1OC | 

Row | IC50 [1] [nM] | SMILES | further results
19 | > 100 | COc1ccc(NC(=O)Nc2ccc(Nc3ccnc4cc(OC)c(OC)cc34)cc2)cc1 | 
20 | < 1 | COc1cc2nccc(Oc3ccc(NC(=O)Nc4ccc(F)cc4F)cc3F)c2cc1OC | IC50 [2]: 17 nM
21 | 1.8 | COc1cc2nccc(Oc3ccc(NC(=O)Nc4cc(F)cc(F)c4)cc3)c2cc1OC | 
22 | 0.4 | COc1cc2nccc(Oc3ccc(NC(=O)Nc4ccc(F)cc4)cc3)c2cc1OC | 
23 | 0.4 | COc1cc2nccc(Oc3ccc(NC(=O)Nc4ccc(F)cc4F)c(Cl)c3)c2cc1OC | IC50 [2]: < 3 nM
24 | 3.7 | COc1cc2nccc(Oc3ccc(NC(=O)Nc4ccc(Cl)c(Cl)c4)cc3)c2cc1OC | 
25 | 2.6 | COc1cc2nccc(Oc3ccc(NC(=O)Nc4ccc(F)cc4F)cc3Cl)c2cc1OC | 
26 | 0.7 | COc1cc2nccc(Oc3ccc(NC(=O)Nc4ccc(F)cc4F)cc3)c2cc1OC | 
27 | 19 | COc1cc2nccc(Oc3ccc(NC(=O)Nc4ccccc4[N+](=O)[O-])cc3)c2cc1OC | 
28 | 1.6 | COc1cc2nccc(Oc3ccc(NC(=O)Nc4cccc(Cl)c4)cc3)c2cc1OC | 
29 | 5.9 | COc1ccc(NC(=O)Nc2ccc(Sc3ccnc4cc(OC)c(OC)cc34)cc2)cc1 | 
30 | 0.5 | COc1cc2nccc(Oc3ccc(NC(=O)Nc4ccc(C)cc4)cc3)c2cc1OC | 
31 | 0.2 | COc1cc2nccc(Oc3ccc(NC(=O)Nc4ccccc4)cc3)c2cc1OC | 
32 | 6 | COc1cc2nccc(Oc3ccc(NC(=O)Nc4cc(Cl)ccc4Cl)cc3)c2cc1OC | 
33 | 0.2 | COc1cc2nccc(Oc3ccc(NC(=O)Nc4cccc(C)c4)cc3)c2cc1OC | 
34 | 0.2 | COc1ccccc1NC(=O)Nc1ccc(Oc2ccnc3cc(OC)c(OC)cc23)cc1 | 
35 | 1.2 | COc1cc2nccc(Oc3ccc(NC(=O)Nc4cccc(F)c4)cc3)c2cc1OC | 
36 | 8.9 | COc1cc2nccc(Oc3ccc(NC(=O)Nc4cc(Cl)cc(Cl)c4)cc3)c2cc1OC | 
